Assay outcomes: PubChem, The Scripps Research Institute Molecular Screening Center
Sampled rows, rich in hits. Any-hit rate of the full collection: about 2.7%.
V1aR counter = agonists of human V1a receptor, primary screen, counter-screen for OXTR agonist project, fluorescence, CHO-V1R cells; 320,000 tested, 0.25% active; AID 2797, 2010; activation, % at 3 µM; Fluo-8 calcium fluorescence, agonist mode; 0% DMSO, 100% 3 nM vasopressin;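 active = activation above the mean activation of all tested compounds plus 3 SD, per screening run, cut at about 20% in these data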;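 also: signal is peak over basal fluorescence ratio across a 100 second FLIPR read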
Target sequence (P37288 whole entry, looked up): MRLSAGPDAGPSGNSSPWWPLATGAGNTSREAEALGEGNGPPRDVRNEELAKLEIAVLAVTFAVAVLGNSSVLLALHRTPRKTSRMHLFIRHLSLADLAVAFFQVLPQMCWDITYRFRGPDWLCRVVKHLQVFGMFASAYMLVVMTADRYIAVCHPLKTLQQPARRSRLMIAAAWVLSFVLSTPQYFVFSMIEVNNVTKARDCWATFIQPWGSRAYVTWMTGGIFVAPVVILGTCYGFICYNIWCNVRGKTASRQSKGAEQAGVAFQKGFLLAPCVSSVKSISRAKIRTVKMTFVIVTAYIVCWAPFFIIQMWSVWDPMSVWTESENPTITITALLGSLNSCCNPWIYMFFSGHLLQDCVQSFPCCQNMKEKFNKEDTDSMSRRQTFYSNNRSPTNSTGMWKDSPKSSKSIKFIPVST
OX1R antag-1 = OX1R (HCRTR1) antagonists, primary screen, fluorescence, CHO/OX1R cells, Fluo-8 calcium, orexin A | Orexin/Hypocretin receptor type 1 (Homo sapiens), O43613 | Fluo-8 calcium fluorescence | inhibition, % at 5 µM | 330,000 tested, 0.43% active;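 active = inhibition above its plate's threshold, mean inhibition of all tested compounds on the plate plus 3 SD, cut at about 37% in these data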
OX1R antag-2 = antagonists of human orexin 1 receptor (OX1R); OX1R-expressing cells, FRET antagonist read-out; 330,000 tested, 1.8% active; inhibition, % at 6.6 µM; Orexin/Hypocretin receptor type 1 (Homo sapiens), O43613; in the data active = inhibition mostly above about 38%, no sharp cut-off; inactive = mostly below about 40%
CHO parental Ca = ATP-evoked calcium signal inhibitors, parental CHO, primary screen, counter-screen for OX1R antagonist project, cell-based, fluorescence, Fluo-8 calcium dye. inhibition, % at 5.6 µM. 330,000 tested, 0.63% active. parental CHO-K1, ATP-induced calcium, Fluo-8 fluorescence;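 active = inhibition above that plate's mean sample inhibition plus 3 SD, cut at about 26% in these data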
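Assay system: untransfected parental CHO cell line. Also added: ATP agonist challenge. Dosing: one dose, 5.6 µM nominal. Measured by: Fluo-8 fluorescence. Read-out: % inhibition. Benchmarks: ATP wells versus no-ATP DMSO wells. Repeats: no replicates.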
OXTR potentiate = human OXTR potentiators, primary screen, fluorescence, CHO-OTR cells, Fluo-8 calcium | AID 2445, 2010 | Oxytocin receptor (Homo sapiens), P30559 | 320,000 tested, 0.061% active | Fluo-8 calcium fluorescence, potentiator mode; 0% = oxytocin EC15, 100% = EC100 | activation, % at 3 µM;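 active = activation above that plate's cutoff, the mean activation of tested compounds plus 3 SD, cut at about 6.6% in these data, passing the limit was not always enough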
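Assay system: CHO cell line stably expressing human OTR. Reagent: EC15 oxytocin agonist. Dosing: single dose, 3.0 µM nominal final compound concentration. Timing: compound 6 min at room temperature before oxytocin, 100 s read. Signal: kinetic Fluo-8 calcium fluorescence. Controls: oxytocin EC15 low and EC100 high.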
OXTR ag = human OXTR agonists, primary screen, fluorescence, CHO-OTR cells, Fluo-8 calcium; Oxytocin receptor (Homo sapiens), P30559; Fluo-8 calcium fluorescence; normalized: DMSO 0%, oxytocin 100%; 320,000 tested, 0.32% active; activation, % at 3 µM;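 active = activation above the mean of all tested compounds plus 3 SD, cutoff set per screening run, cut at about 20% in these data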;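 also: peak over basal fluorescence ratio from a 100 s FLIPR kinetic read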
Large screens that a line does not name were inactive.

CC(C)(C)c1ccc(NC(=O)C2CCCN(c3cnccn3)C2)cc1 (stereo unspecified)	none
COc1c(-c2ccc([N+](=O)[O-])cc2[N+](=O)[O-])c(=O)n(C)c(=O)n1C	OX1R antag-2 51
COc1ccc(C(=O)O)cc1S(=O)(=O)NC(C)C	none
O=C(Nc1ncc([N+](=O)[O-])s1)c1ccc2c(c1)OCO2	CHO parental Ca 29
O=C1c2c(O)ccc(O)c2C(=O)c2c(NCCNCCO)ccc(NCCNCCO)c21	OX1R antag-2 64.7
N#C/C(=C/c1ccc(-c2cc([N+](=O)[O-])ccc2Cl)o1)C(N)=O	OX1R antag-2 53.6
Cc1cccnc1NC(=O)c1ccc(COc2ccccc2)o1	none
CCOc1cc(C(=O)Nc2cccc3ncccc23)cc(OCC)c1OCC	none
Nc1nnnn1/N=C\c1ccc(Cl)c([N+](=O)[O-])c1	OX1R antag-2 65.0
O=C1NC(=O)/C(=C/c2cccc3ccccc23)S1	OX1R antag-2 30
COC(=O)c1cn(CCOc2ccc(C)cc2)c2ccccc12	none
Cc1ccc(S(=O)(=O)N2CCN(C)CC2)c(C)c1	none
O=C(CN1C(=O)c2ccccc2C1=O)NC1CCCCCC1	none
CCCN=C1N(CC)C[C@@H]2[C@@H]3C(=O)N(Cc4ccccc4)C(=O)[C@@H]3[C@](Cc3ccccc3)(C(=O)OC)N12	none (no result: V1aR counter, OXTR potentiate, OXTR ag)
COc1ccc(-c2cc(N)n(CCC#N)n2)c(OC)c1	none
CN(C)C(CNC(=O)c1cc2ccccc2o1)c1ccco1 (stereo unspecified)	none
OCCN1CCN(CC(O)COC(c2ccc(F)cc2)c2ccc(F)cc2)CC1 (stereo unspecified)	none
COc1ccc([N+](=O)[O-])c(S(=O)(=O)c2ccc(Cl)cc2)n1	CHO parental Ca 45.6
Cc1ccc(NS(=O)(=O)c2cccc(C(=O)NCC(c3ccc(F)cc3)N3CCOCC3)c2)cc1 (stereo unspecified)	none
CC(C)Cc1ccc(C(C)C(=O)Nc2nccs2)cc1 (stereo unspecified)	V1aR counter 28.6, OX1R antag-1 48.7, CHO parental Ca 43.0, OXTR ag 31.9
CN(CCOc1ccccc1)C(=O)c1cc([N+](=O)[O-])cc([N+](=O)[O-])c1	OX1R antag-2 38
COc1ccc(NC(=O)Nc2ccc([N+](=O)[O-])cc2)cn1	CHO parental Ca 43
Cc1ccc(-c2nn3c(C)nnc3s2)cc1NC(=O)c1cccs1	none
Cc1ccc(C(C)C)c(OCC(O)CN2CCc3ccccc3C2)c1 (stereo unspecified)	CHO parental Ca 30.1
O=C(c1ccccc1F)N1CCN(c2ccc([N+](=O)[O-])c(NCC3CCCO3)c2)CC1 (stereo unspecified)	none
O=C(c1ccc(S(=O)(=O)Nc2ccccc2)cc1)N1CCCCCCC1	none
C#CCOCCOCCOCCNc1nc(N2CCN(C(=O)CCCCCCCCCCNC(=O)[C@@H](CCC(=O)O)n3cc(CCCCCN)nn3)CC2)nc(N2CCN(C(=O)CCCCCCCCCCNC(=O)[C@H](CO)n3cc(CCCCCN)nn3)CC2)n1	none
O=C(Oc1c(Cl)cc(Cl)c2cccnc12)c1cccs1	none
Oc1[nH]c2ccccc2c1C=Nc1ccc2c(c1)OCO2	OX1R antag-2 59
Cc1ccccc1Cn1cnc2c(cnn2C(C)(C)C)c1=O	none
CN(C)c1ccc(-n2cccc2/C=C/[N+](=O)[O-])cc1	none
Cc1cc(C)c2cc(C#N)c(N3CCCN(C(=O)c4cnccn4)CC3)nc2c1	OX1R antag-2 51
O=C(Nc1ccccc1O)c1ccccc1O	CHO parental Ca 37.3
COc1cccc(/C=N/NC(=O)C(=O)NCc2ccco2)c1O	OX1R antag-2 41.1
Cc1cc2ccccn2c1C(=O)c1ccncc1	OX1R antag-2 32.2
N#C/C(=C\c1ccc(C(=O)O)cc1)c1ccccn1	none
O=C(NCc1ccco1)c1ccc([N+](=O)[O-])o1	OX1R antag-2 71
Cc1ccc2c(c1)c(N=O)c(O)n2Cc1ccc(Cl)cc1	CHO parental Ca 36
CC(C)Nc1nc(NC(C)C)nc(N(C)N)n1	CHO parental Ca 100
COC(=O)c1cccc(NC(=O)Nc2ccc(Cl)cc2)c1	CHO parental Ca 46
Cc1ccc2c(c1)N(C(=O)CCC(=O)N1CCN(c3ccccc3)CC1)CCO2	none
N=c1c2c(-c3ccccc3)c(-c3ccccc3)n(Cc3ccco3)c2ncn1Cc1ccco1	V1aR counter 36, OXTR ag 36
CC(C)(C)n1cnc2cc(NS(=O)(=O)c3ccc(Br)cc3)ccc21	OX1R antag-1 60, CHO parental Ca 58
Cc1ccc2nc(/C(C#N)=C/c3ccc(-c4ccccc4C(=O)O)o3)[nH]c2c1	V1aR counter 27, OXTR ag 39
COc1ccc(OC)c2c1C(=O)C(Cl)=C(Cl)C2=O	OX1R antag-1 69, OX1R antag-2 104, CHO parental Ca 75
COc1ccc(-c2cnnc(N/N=C/c3ccc(O)c(O)c3)n2)cc1	OX1R antag-2 75.3
COc1ccc(Nc2nc(-c3cccs3)nc3ccccc23)cc1S(=O)(=O)N1CCOCC1	none
Cc1c(C(=O)N/N=C/c2ccc(O)cc2)sc(=S)n1C	none
CCOCCCn1c(=NC(C)=O)c(C(=O)OCC)cc2c(=O)n3ccccc3nc21	OX1R antag-2 59
CN(C)c1ccc(C2CNC(c3ccc(Cl)c([N+](=O)[O-])c3)c3[nH]c4ccccc4c32)cc1 (stereo unspecified)	none
CC(CCc1ccccc1)NC(=O)C(Cc1ccccc1)NS(=O)(=O)c1cccs1 (stereo unspecified)	OX1R antag-2 37.8
COc1cc2c(cc1OC)CN(CCC(C)c1ccc(Cl)cc1)CC2 (stereo unspecified)	none
CCCCN(C(=O)COC(=O)COc1c(C)cc(C)cc1C)c1c(N)n(CCC)c(=O)[nH]c1=O	none
O=C(NCCn1cc(SCc2ccccc2)c2ccccc21)c1c(F)cccc1F	CHO parental Ca 70
COc1ccccc1OCC(=O)Nc1ccncc1	none
